The text below walks through data of article PMC2645920 (Journal of the American Chemical Society, 2008).

The term Kd denotes the concentration at which binding is half-saturated.

The target in data set [1] is 5′-FAM-CCG-(CUG)10-CGG-3′ RNA (Seq. A). The data set can be described thus: Fluorescence titration. Format: binding. The following applies: FT.
The target in data set [2] is HIV-1 frameshift stimulatory sequence (FSS) RNA hairpin (Seq. F). Description: Fluorescence titration. Format: binding. The following applies: FT.
The test system of data set [3] is (CUG)109 RNA – MBNL1 protein interaction. The data set can be described thus: Enzyme Fragment Complementation. The following applies: EFC assay, immobilized (CUG)109 RNA, PL-MBNL1. Format: biochemical.
Data set [4] can be described thus: Dynamic light scattering. Format: physicochemical. The following applies: 750 μM in 1X PBS. The method, boiled down: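 Test compound dissolved in 1X PBS (pH 7.2), pre-filtered, and read at 22 °C with a 25 mW, 750 nm laser and a 90° detector. Detergent runs added 0.01% Triton-X 100. Each sample got ten repeat measurements, filtered on sum of squares and baseline error. Hr was derived by regularization from the autocorrelation decay. Intensity (kcps) is the mean of three or more measurements, compared with buffer.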

Turning to (Quin-Cys-Pro-Phe)2 [Compound 5-5], the Kd in data set [1] is > 40 µM; in data set [2], 0.35 ± 0.11 µM. For the same compound, in data set [3], the “Inhibitory effect on (CUG)n – MBNL1 interaction” value is “do not show any inhibitory effect”.

As to `Nc1c(/N=N/c2ccc(-c3ccc(/N=N/c4cc(S(=O)(=O)O)c5ccccc5c4N)cc3)cc2)cc(S(=O)(=O)O)c2ccccc12` [Congo Red], in data set [4] (pH 7.2), the “Hr (hydrodynamic radius)” value turned out to be 69.25 nm and the Intensity turned out to be 242±10 kcps. In addition, in data set [4] (pH 7.2 + Triton-X 100 (0.01%)), the “Hr (hydrodynamic radius)” value is listed as 40.72 nm and the Intensity amounted to 190±24 kcps.
